Common to all, as to settings: stereoisomer not certain
One assay relates to O51D1 I89V. The method in brief: (§1)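 Each receptor–molecule pair is labelled responsive or non-responsive (inactive) according to whether the original authors judged the measured signal statistically different from baseline. The data were taken from the main text and supplementary material of published papers and checked for typos and inconsistencies. Assay methods differed by source, with transient luciferase assays in mammalian cell lines being common.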
O51D1 I89V, sequence (as listed by the source, stated change not applied): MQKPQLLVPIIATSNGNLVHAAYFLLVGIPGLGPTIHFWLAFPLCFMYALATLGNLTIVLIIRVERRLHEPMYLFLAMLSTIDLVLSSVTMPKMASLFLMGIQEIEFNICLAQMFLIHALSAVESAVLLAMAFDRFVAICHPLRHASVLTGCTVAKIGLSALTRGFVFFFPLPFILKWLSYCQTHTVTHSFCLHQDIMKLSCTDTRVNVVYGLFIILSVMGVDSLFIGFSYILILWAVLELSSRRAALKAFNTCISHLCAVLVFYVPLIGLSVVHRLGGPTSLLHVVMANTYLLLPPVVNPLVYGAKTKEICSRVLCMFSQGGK

For assay [1], the system named is O51F1. An outline of the steps:
as §1
Target sequence in this assay (as listed by the source): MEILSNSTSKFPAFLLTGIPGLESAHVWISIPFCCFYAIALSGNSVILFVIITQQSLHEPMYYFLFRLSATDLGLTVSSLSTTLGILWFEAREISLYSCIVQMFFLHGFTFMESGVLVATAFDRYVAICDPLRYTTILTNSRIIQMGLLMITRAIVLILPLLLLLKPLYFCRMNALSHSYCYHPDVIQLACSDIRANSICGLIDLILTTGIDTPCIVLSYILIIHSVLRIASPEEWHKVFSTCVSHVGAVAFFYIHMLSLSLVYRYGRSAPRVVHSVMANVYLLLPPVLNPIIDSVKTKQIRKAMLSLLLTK

Assay [2] deals with O51F1. The method in brief: as §1
Target sequence in this assay (as listed by the source): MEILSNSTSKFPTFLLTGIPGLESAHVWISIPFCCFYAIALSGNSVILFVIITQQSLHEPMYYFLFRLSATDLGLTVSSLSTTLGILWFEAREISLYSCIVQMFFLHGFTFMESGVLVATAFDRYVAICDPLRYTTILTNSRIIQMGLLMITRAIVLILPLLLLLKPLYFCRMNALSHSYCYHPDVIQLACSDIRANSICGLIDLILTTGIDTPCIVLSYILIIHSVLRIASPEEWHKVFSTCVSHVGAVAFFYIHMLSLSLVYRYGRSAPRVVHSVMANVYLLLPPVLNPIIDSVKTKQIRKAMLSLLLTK
This is another data set of the same source.

The test system of a further assay is O51F2 Y341S. The method in brief:
as §1

Another assay concerns O51G1. The method in brief:
as §1

In another assay the test system is O51I1 V164L. The method in brief:
as §1

A further assay has as its system O51J1 R75H I202V. An outline of the steps:
as §1

The test system of assay [3] is O51L1. An outline of the steps: as §1
Target sequence in this assay (as listed by the source): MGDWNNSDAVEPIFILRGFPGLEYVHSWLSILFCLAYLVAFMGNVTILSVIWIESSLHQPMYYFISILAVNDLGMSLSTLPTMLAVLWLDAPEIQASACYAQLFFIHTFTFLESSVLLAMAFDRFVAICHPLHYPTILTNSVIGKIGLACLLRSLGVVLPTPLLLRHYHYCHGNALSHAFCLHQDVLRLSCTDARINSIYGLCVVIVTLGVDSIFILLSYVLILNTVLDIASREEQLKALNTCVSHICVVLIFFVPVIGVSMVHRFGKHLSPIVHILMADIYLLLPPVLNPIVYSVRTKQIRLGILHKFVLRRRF
The test system of assay [4] is O51L1. An outline of the steps: as §1
Target sequence in this assay (as listed by the source): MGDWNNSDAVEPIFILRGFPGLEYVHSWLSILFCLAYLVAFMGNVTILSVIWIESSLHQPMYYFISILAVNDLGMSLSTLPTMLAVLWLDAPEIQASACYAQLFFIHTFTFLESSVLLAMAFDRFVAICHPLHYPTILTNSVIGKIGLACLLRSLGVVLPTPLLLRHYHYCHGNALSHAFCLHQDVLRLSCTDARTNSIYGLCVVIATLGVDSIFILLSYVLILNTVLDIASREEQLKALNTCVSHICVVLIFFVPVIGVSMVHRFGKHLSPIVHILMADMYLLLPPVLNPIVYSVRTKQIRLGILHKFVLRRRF
The source holds these as a separate data set.

The next assay has as its system O51T1. An outline of the steps: as §1
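Further: active if original authors judged signal statistically different from baseline.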

O51G1, sequence (as listed by the source): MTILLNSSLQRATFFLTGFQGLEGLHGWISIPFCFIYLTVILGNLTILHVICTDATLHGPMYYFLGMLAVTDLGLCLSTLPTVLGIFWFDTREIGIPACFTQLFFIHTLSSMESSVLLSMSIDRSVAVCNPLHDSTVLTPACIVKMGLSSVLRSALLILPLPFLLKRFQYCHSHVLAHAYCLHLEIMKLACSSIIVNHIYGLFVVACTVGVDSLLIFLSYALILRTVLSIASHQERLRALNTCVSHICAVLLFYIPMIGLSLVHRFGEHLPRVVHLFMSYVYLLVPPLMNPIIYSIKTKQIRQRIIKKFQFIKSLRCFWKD
O51I1 V164L, sequence (as listed by the source, stated change not applied): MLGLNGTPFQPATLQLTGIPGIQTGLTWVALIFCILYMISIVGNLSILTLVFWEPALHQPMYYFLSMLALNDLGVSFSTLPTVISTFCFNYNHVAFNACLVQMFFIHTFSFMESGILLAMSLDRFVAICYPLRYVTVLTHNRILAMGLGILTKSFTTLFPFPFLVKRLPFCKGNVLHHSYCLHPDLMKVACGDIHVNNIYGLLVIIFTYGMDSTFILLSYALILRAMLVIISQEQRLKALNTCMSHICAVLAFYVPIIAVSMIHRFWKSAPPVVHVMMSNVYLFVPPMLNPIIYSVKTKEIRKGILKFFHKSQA
O51T1, sequence (as listed by the source): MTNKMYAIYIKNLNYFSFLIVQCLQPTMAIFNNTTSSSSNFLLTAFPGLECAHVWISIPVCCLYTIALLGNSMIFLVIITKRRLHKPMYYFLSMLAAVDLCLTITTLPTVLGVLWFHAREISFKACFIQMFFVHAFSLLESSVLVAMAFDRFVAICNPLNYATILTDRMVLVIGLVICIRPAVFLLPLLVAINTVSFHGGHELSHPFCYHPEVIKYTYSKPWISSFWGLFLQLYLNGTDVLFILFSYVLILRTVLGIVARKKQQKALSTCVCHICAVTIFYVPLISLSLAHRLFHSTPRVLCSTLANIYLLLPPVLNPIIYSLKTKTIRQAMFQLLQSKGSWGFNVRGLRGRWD
O51F2 Y341S, sequence (as listed by the source, stated change not applied): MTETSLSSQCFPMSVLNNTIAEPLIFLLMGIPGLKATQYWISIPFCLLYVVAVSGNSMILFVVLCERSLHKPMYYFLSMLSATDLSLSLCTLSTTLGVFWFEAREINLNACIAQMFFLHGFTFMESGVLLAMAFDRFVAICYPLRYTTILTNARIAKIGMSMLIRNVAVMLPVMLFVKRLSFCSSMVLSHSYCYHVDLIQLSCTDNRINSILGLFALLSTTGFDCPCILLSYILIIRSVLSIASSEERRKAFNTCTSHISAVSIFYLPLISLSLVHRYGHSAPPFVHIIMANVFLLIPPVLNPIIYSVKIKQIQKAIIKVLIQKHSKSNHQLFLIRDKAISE

Turning to `C=CCOC(=O)Cc1ccccc1`, the “odorant receptor agonist call” value in the assay with O51D1 I89V, in the assay with O51F1 [1], in the assay on O51F1 [2], with O51F2 Y341S, with O51G1 and in the assay on O51I1 V164L was “inactive” in each case. Further, the “odorant receptor agonist call” value in the assay on O51J1 R75H I202V and in the assay with O51T1 was “inactive” each time. Besides, the “odorant receptor agonist call” value in the assay with O51L1 [3] and in the assay with O51L1 [4] was “active” throughout.

The values above are taken from the M2OR odorant receptor database.
